We go through ten molecules from ChEMBL document CHEMBL4043075, “Development of Fluorinated Analogues of Perhexiline with Improved Pharmacokinetic Properties and Retained Efficacy” (J Med Chem, 2017).

Data set [1] can be described thus: Half life in Sprague-Dawley rat liver microsomes at 3 uM up to 45 mins in presence of NADPH by LC-MS/MS analysis. The format is ADME, microsome.
A short description of data set [2]: Half life in human liver microsomes at 3 uM up to 45 mins in presence of NADPH by LC-MS/MS analysis. The format is ADME, microsome.
Data set [3] is described as follows: Stability of the compound in pH 7.4 PBS buffer at 37 degC after 1 hr. The format is physicochemical. The following applies: pH 7.4, 1 h. In outline:
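Compound incubated 1 h in pH 7.4 PBS at 37 °C, then checked for decomposition.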

The target of data set [4] is T1, Carnitine O-palmitoyltransferase 1, muscle isoform (Rattus norvegicus, UniProt Q63704).
T1 sequence (Q63704 whole entry): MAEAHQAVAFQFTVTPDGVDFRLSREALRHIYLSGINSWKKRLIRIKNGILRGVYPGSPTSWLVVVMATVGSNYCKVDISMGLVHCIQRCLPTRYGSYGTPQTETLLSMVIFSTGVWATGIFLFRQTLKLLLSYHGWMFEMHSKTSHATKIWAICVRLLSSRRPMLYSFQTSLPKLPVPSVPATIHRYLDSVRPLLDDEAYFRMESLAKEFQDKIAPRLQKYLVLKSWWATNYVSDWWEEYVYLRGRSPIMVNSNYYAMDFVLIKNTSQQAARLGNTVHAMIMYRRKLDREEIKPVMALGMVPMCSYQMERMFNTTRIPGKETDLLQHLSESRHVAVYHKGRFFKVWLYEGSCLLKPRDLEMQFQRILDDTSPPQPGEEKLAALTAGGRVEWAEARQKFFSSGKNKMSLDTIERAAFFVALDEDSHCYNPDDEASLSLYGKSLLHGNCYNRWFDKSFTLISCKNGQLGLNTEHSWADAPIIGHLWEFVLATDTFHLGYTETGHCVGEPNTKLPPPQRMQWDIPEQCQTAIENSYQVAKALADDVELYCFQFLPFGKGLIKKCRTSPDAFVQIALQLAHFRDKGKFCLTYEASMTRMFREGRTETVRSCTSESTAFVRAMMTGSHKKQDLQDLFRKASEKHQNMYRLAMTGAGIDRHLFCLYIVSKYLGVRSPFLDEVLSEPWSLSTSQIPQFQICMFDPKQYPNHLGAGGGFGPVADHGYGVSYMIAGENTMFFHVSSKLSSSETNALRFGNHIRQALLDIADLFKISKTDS
Put plainly: Inhibition of Wistar rat heart mitochondrial CPT-1 assessed as reduction in conversion of palmitoyl CoA and L-carnitine into palmitoylcarnitine preincubated for 3 mins followed by L-carnitine and palmitoyl CoA addition measured for 3.5 mins by spectrophotometric analysis.

In the next data set the target is CYP2D6 (Homo sapiens, UniProt P10635). Put plainly: Drug metabolism assessed as human CYP2D6-mediated compound degradation by measuring half life at 5 uM up to 45 mins in presence of NADPH by LC-MS/MS analysis. The format is ADME.
Chain of CYP2D6 (P10635 whole entry, the tested form may be a part): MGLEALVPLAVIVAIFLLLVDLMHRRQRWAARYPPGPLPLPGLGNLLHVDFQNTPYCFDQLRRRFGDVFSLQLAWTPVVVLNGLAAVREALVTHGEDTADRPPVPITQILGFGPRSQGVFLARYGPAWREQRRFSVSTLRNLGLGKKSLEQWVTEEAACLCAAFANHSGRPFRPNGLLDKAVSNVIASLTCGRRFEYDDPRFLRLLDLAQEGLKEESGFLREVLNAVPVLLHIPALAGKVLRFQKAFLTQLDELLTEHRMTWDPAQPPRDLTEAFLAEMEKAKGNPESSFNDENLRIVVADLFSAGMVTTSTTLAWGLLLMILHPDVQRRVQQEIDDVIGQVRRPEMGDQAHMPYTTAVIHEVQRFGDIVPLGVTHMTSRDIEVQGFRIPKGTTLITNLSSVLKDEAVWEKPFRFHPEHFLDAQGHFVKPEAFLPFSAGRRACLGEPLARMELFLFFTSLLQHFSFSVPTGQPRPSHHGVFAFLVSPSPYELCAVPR
The test system of another data set is Heart. Put plainly: Cardioprotective activity against Langendorff perfused C57BL/6 mouse heart assessed as lusitropic effect at 2 uM measured for 40 mins reperfusion period in presence of high fat. The format is functional, tissue-based. In outline: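 Isolated C57BL/6 hearts (25-30 g) retrogradely perfused at constant 80 mmHg, 37 °C, 95% O2/5% CO2, with modified Krebs containing 1.2 mM sodium palmitate conjugated to 3% BSA. After 10 min stabilisation, 30 min perfusion with control buffer or compound at 2 or 10 µM. LVdP/dt max and min derived from LV pressure over 40 min; mean ± SEM, n = 12-19, 1-way ANOVA with Bonferroni.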

Active and inactive are the calls of the source. The rule behind the calls is not given here.

Consider `CC1(C)CCC(C(CC2CCCCN2)C2CCCCC2)CC1` (configuration not stated), for which the values for the half-life at 3 µM in data set [1] and in data set [2] were 20 min and 1.28 h, respectively. For the same molecule, the Stability result in data set [3] was “Stable”.

On to `FC1(F)CCCC(C(CC2CCCCN2)C2CCCCC2)C1` (configuration not stated), for which the half-maximal inhibitory concentration (IC50) in data set [4] stood at 215 µM. The half-life at 3 µM in data set [1] is 35 min; in data set [2] it was greater than 2.5 h. Besides, the Stability result in data set [3] is “Stable”.

With `FC1(F)CCC(C(CC2CCCCN2)C2CCC(F)(F)CC2)CC1` (configuration not stated), the half-life at 5 µM on CYP2D6 was greater than 150 min. The IC50 in data set [4] amounted to 88 µM. Moreover, the half-life at 3 µM is greater than 1500 min in data set [1] and greater than 66.7 h in data set [2]. Besides, the Stability entry in data set [3] is “Stable”.

For the molecule `c1ccc(C(CC2CCCCN2)C2CCCCC2)cc1` (configuration not stated), the half-life at 3 µM came to 4 min in data set [1] and 0.933 h in data set [2]. For the same molecule, the Stability entry in data set [3] was “Stable”.

`C1CCC(C(CC2CCCCN2)C2CC2)CC1` (configuration not stated): the figures for the half-life at 3 µM in data set [1] and in data set [2] were 3 min and 2.07 h, respectively. In addition, the Stability entry in data set [3] is given as “Stable”.

For the molecule `FC1CCC(C(CC2CCCCN2)C2CCC(F)CC2)CC1` (configuration not stated), the Stability entry in data set [3] was “Unstable”.

As for `C1CCC(C(CC2CCCCN2)C2CCCC2)CC1` (configuration not stated), the half-life at 5 µM on CYP2D6 is 16 min. The IC50 in data set [4] was 11 µM. Also, the results for the half-life at 3 µM in data set [1] and in data set [2] were 19 min and greater than 2.5 h, respectively. In data set [3], the Stability result is given as “Stable”.

Regarding `FC1CCC(C(CC2CCCCN2)C2CCCCC2)CC1` (configuration not stated), the half-life at 5 µM at CYP2D6 was determined as 16 min. Further, the half-life at 3 µM in data set [1] is 11 min; in data set [2], 1.08 h. Moreover, the Stability entry in data set [3] was “Unstable”.

Turning to `C1CCC(C(CC2CCCCN2)C2CCCCC2)CC1` (racemic), the result in the data set on Heart was Active.

For `C1CCC(C(CC2CCCCN2)C2CCCCC2)CC1.O=C(O)/C=C\C(=O)O` (configuration not stated) [PERHEXILINE MALEATE], in data set [4], the IC50 is 32 µM. Moreover, the half-life at 3 µM in data set [1] stood at 10 min; in data set [2], 1.63 h.
